According to publication PMC11909909 (BMC Pharmacology & Toxicology, 2025):

Legend:
[1] = system: coagulation parameters (PT, PTA, APTT, TT); test: Coagulation parameters; format: in vivo, healthy Chinese subjects; conditions: for PT / TT / APTT / PTA: mean ± SD
[2] = Pharmacokinetics after a single 150 mg oral dose, fasting or postprandial; format: in vivo, healthy Chinese subjects
Procedure, shortened: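 Healthy volunteers, 50 per fasting or fed trial, in a randomized two-sequence (TRTR/RTRT), four-period, fully replicated crossover with a 7-day washout. Each dose was one 150 mg capsule with 240 mL warm boiled water, given fed after a ~950 kcal high-fat meal. 18 venous samples per period to 48 h in precooled EDTA-K2 tubes, spun 1700g 10 min 4 °C, plasma stored ≤−60 °C. Total-dabigatran range 1.000–300.0 ng/mL; parameters per subject.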

SMILES	change of TT values after administration ([1]; both fasting and postprandial)	PT ([1]; fasting, fourth periodicity, n = 48, screening 13.01 ± 0.490) [s]	TT ([1]; fasting, fourth periodicity, n = 48, screening 17.71 ± 0.880) [s]	APTT ([1]; fasting, fourth periodicity, n = 48, screening 36.22 ± 3.090) [s]	PTA ([1]; fasting, fourth periodicity, n = 48, screening 101.7 ± 7.960) [%]	PT ([1]; fasting, second periodicity, n = 50, screening 13.01 ± 0.490) [s]	TT ([1]; fasting, second periodicity, n = 50, screening 17.71 ± 0.880) [s]	APTT ([1]; fasting, second periodicity, n = 50, screening 36.22 ± 3.090) [s]	PTA ([1]; fasting, second periodicity, n = 50, screening 101.7 ± 7.960) [%]	PT ([1]; postprandial, fourth periodicity, n = 50, screening 12.62 ± 0.570) [s]	TT ([1]; postprandial, fourth periodicity, n = 50, screening 17.63 ± 0.940) [s]	APTT ([1]; postprandial, fourth periodicity, n = 50, screening 36.25 ± 2.860) [s]	PTA ([1]; postprandial, fourth periodicity, n = 50, screening 108.9 ± 10.58) [%]	PT ([1]; postprandial, second periodicity, n = 50, screening 12.62 ± 0.570) [s]	TT ([1]; postprandial, second periodicity, n = 50, screening 17.63 ± 0.940) [s]	APTT ([1]; postprandial, second periodicity, n = 50, screening 36.25 ± 2.860) [s]	PTA ([1]; postprandial, second periodicity, n = 50, screening 108.9 ± 10.58) [%]	Tmax ([2]; after a high-fat meal, median, both formulations) [h]	Tmax ([2]; human, plasma, oral, 150 mg) [h]
CCCCCCOC(=O)N=C(N)c1ccc(NCc2nc3cc(C(=O)N(CCC(=O)OCC)c4ccccn4)ccc3n2C)cc1 [dabigatran etexilate]	increased more significantly	13.07 ± 0.488	20.73 ± 2.099	36.61 ± 3.352	101.2 ± 8.167	12.89 ± 0.475	19.58 ± 1.976	36.71 ± 3.947	104.4 ± 8.741	12.82 ± 0.479	21.30 ± 2.537	36.22 ± 2.746	105.5 ± 8.808	13.14 ± 0.504	20.78 ± 2.490	36.06 ± 2.660	100.2 ± 8.297	–	–
[H]/N=C(/N)c1ccc(NCc2nc3cc(C(=O)N(CCC(=O)O)c4ccccn4)ccc3n2C)cc1 [dabigatran]	–	–	–	–	–	–	–	–	–	–	–	–	–	–	–	–	–	4	2.5
